Test results reported in ChEMBL document CHEMBL1151940, “Chemical and biological investigation of cyclopropyl containing diaryl-pyrazole-3-carboxamides as novel and potent cannabinoid type 1 receptor antagonists” (J Med Chem, 2009).

How the values were obtained:
[1] = system: Mus musculus; experiment: Antiobesity activity in TBU8 high fat diet-induced obese C57/BL6 mouse assessed as serum HDL-cholesterol level at 30 mg/kg, po administered once daily for 14 days (Rvb=4.42+/-0.08 […]); assay type: functional, C57Bl/6
[2] = system: Mus musculus; experiment: Antiobesity activity in TBU8 high fat diet-induced obese C57/BL6 mouse assessed as serum triglyceride level at 30 mg/kg, po administered once daily for 14 days (reference value: 1.42+/-0.04 […]); assay type: functional, C57Bl/6
[3] = system: Mus musculus; experiment: Antiobesity activity in TBU8 high fat diet-induced obese C57/BL6 mouse assessed as serum cholesterol level at 30 mg/kg, po administered once daily for 14 days (reference value: 5.35+/-0.12 […]); assay type: functional, C57Bl/6
[4] = system: Mus musculus; experiment: Antiobesity activity in TBU8 high fat diet-induced obese C57/BL6 mouse assessed as serum LDL-cholesterol level at 30 mg/kg, po administered once daily for 14 days (Rvb=0.84+/-0.03 […]); assay type: functional, C57Bl/6
[5] = system: Mus musculus; experiment: Antiobesity activity in TBU8 high fat diet-induced obese C57/BL6 mouse assessed as body weight at 30 mg/kg, po administered once daily for 14 days (Rvb=41.90 g); assay type: functional, C57Bl/6
[6] = system: Mus musculus; experiment: Antiobesity activity in TBU8 high fat diet-induced obese C57/BL6 mouse assessed as serum glucose level at 30 mg/kg, po administered once daily for 14 days (reference value: 9.52+/-0.38 […]); assay type: functional, C57Bl/6
[7] = target: Cannabinoid receptor 1 (Rattus norvegicus, UniProt P20272); experiment: Displacement of [3H]SR141716A from CB1 receptor in rat cerebellum by scintillation spectrometry; assay type: tissue-based
Chain of Cannabinoid receptor 1 (P20272 whole entry): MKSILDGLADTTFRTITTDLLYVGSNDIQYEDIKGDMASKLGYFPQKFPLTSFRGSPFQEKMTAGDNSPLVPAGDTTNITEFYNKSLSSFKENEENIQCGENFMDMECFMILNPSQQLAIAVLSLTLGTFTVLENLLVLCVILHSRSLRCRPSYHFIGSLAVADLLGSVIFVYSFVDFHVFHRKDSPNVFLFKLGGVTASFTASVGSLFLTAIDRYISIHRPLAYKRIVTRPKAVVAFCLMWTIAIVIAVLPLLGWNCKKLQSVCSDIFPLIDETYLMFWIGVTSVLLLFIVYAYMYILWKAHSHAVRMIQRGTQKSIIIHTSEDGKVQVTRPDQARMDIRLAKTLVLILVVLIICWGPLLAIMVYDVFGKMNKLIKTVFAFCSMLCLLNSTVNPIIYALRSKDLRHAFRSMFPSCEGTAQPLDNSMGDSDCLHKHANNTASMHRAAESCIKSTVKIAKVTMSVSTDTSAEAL

[8] = system: Mus musculus; experiment: Inhibition of WIN-55212-2-induced hypothermia in po dosed CD1 mouse assessed as rectal temperature administered 15 mins prior to WIN-55212 challenge measured after 45 mins post-induction; assay type: functional
In short: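 Mice were pretreated, then 15 min later given WIN 55,212-2 (3 mg/kg ip) or vehicle; rectal temperature was read 45 min after that. n=8/group. Analysis was one-way ANOVA with Tukey post hoc test. ED50 values were derived for attenuation of hypothermia.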

[9] = system: Mus musculus; experiment: Antiobesity activity in TBU8 high fat diet-induced obese C57/BL6 mouse assessed as serum LDL-cholesterol level at 10 mg/kg, po administered once daily for 14 days (Rvb=0.84+/-0.03 […]); assay type: functional, C57Bl/6
[10] = system: Mus musculus; experiment: Appetite suppressant activity in fasted CD1 mouse assessed as decrease in palatable chow intake at 10 mg/kg, po administered 1 hr before food consumption measured after 1 hr relative to control; assay type: functional; set-up: scale not given: the % may be the effect or the level left
In short: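 CD1 mice (>25 g) were housed singly for ≥3 days, then fasted 16 h. Compound or vehicle (5% Tween 80) was given orally in the home cage. After 1 h, pre-weighed palatable chow was offered and reweighed 1 h later. Intake was expressed as % difference from control mean (n=8-10/group).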

[11] = system: Mus musculus; experiment: Antiobesity activity in TBU8 high fat diet-induced obese C57/BL6 mouse assessed as body weight at 10 mg/kg, po administered once daily for 14 days (Rvb=41.90 g); assay type: functional, C57Bl/6
[12] = system: Mus musculus; experiment: Antiobesity activity in TBU8 high fat diet-induced obese C57/BL6 mouse assessed as decrease in body weight at 30 mg/kg, po administered once daily for 14 days relative to fat control; assay type: functional, C57Bl/6; set-up: scale not given: the % may be the effect or the level left
[13] = system: Mus musculus; experiment: Antiobesity activity in po dosed TBU8 high fat diet-induced obese C57/BL6 mouse assessed as decrease in body weight administered once daily for 14 days; assay type: functional, organism-based; details: C57Bl/6
In short: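 TBU8 high-fat diet fed mice brought to about 60% excess body weight over lean controls (usually 6-8 weeks), isolated and grouped (n=8) balanced by body weight; 3-day habituation with daily tap water, then oral dosing once daily for 14 days against vehicle-treated fat controls; body weight taken at day 14; differences versus fat and lean controls tested.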

[14] = system: Mus musculus; experiment: Antiobesity activity in TBU8 high fat diet-induced obese C57/BL6 mouse assessed as serum cholesterol level at 10 mg/kg, po administered once daily for 14 days (reference value: 5.35+/-0.12 […]); assay type: functional, C57Bl/6
[15] = system: Mus musculus; experiment: Antiobesity activity in TBU8 high fat diet-induced obese C57/BL6 mouse assessed as serum glucose level at 10 mg/kg, po administered once daily for 14 days (reference value: 9.52+/-0.38 […]); assay type: functional, C57Bl/6
[16] = system: Mus musculus; experiment: Antiobesity activity in TBU8 high fat diet-induced obese C57/BL6 mouse assessed as serum triglyceride level at 10 mg/kg, po administered once daily for 14 days (reference value: 1.42+/-0.04 […]); assay type: functional, C57Bl/6
[17] = system: Mus musculus; experiment: Antiobesity activity in TBU8 high fat diet-induced obese C57/BL6 mouse assessed as decrease in body weight at 10 mg/kg, po administered once daily for 14 days relative to fat control; assay type: functional, C57Bl/6; set-up: scale not given: the % may be the effect or the level left
[18] = system: Mus musculus; experiment: Antiobesity activity in TBU8 high fat diet-induced obese C57/BL6 mouse assessed as decrease in obese-induced elevated serum cholesterol level at 30 mg/kg, po administered once daily for 14 days relative to fat control; assay type: functional, C57Bl/6; set-up: scale not given: the % may be the effect or the level left
[19] = system: Mus musculus; experiment: Antiobesity activity in TBU8 high fat diet-induced obese C57/BL6 mouse assessed as serum HDL-cholesterol level at 10 mg/kg, po administered once daily for 14 days (Rvb=4.42+/-0.08 […]); assay type: functional, C57Bl/6
[20] = system: Mus musculus; experiment: Antiobesity activity in TBU8 high fat diet-induced obese C57/BL6 mouse assessed as decrease in body weight at 3 mg/kg, po administered once daily for 14 days relative to fat control; assay type: functional, C57Bl/6; set-up: scale not given: the % may be the effect or the level left
[21] = system: Mus musculus; experiment: Antiobesity activity in TBU8 high fat diet-induced obese C57/BL6 mouse assessed as body weight at 3 mg/kg, po administered once daily for 14 days (Rvb=41.90 g); assay type: functional, C57Bl/6
[22] = system: Mus musculus; experiment: Antiobesity activity in TBU8 high fat diet-induced obese C57/BL6 mouse assessed as serum cholesterol level at 3 mg/kg, po administered once daily for 14 days (reference value: 5.35+/-0.12 […]); assay type: functional, C57Bl/6
[23] = system: Mus musculus; experiment: Antiobesity activity in TBU8 high fat diet-induced obese C57/BL6 mouse assessed as serum glucose level at 3 mg/kg, po administered once daily for 14 days (reference value: 9.52+/-0.38 […]); assay type: functional, C57Bl/6
[24] = system: Mus musculus; experiment: Antiobesity activity in TBU8 high fat diet-induced obese C57/BL6 mouse assessed as serum HDL-cholesterol level at 3 mg/kg, po administered once daily for 14 days (Rvb=4.42+/-0.08 […]); assay type: functional, C57Bl/6
[25] = system: Mus musculus; experiment: Antiobesity activity in TBU8 high fat diet-induced obese C57/BL6 mouse assessed as serum triglyceride level at 3 mg/kg, po administered once daily for 14 days (reference value: 1.42+/-0.04 […]); assay type: functional, C57Bl/6
[26] = system: Mus musculus; experiment: Antiobesity activity in TBU8 high fat diet-induced obese C57/BL6 mouse assessed as serum LDL-cholesterol level at 3 mg/kg, po administered once daily for 14 days (Rvb=0.84+/-0.03 […]); assay type: functional, C57Bl/6

Work on `CCNC1(C(N)=O)CCN(c2ncnc3c2nc(-c2ccccc2Cl)n3-c2ccc(Cl)cc2)CC1` [OTENABANT] yielded an Activity [1] of 4.4 mM, an Activity [2] of 1.32 mM and an Activity [3] of 5.34 mM. It also gave an Activity [4] of 0.85 mM, an Activity [5] of 36.6 g and an Activity [6] of 9.45 mM.

Molecule `Cc1c(C(=O)NN2CCCC2)nn(-c2ccccc2)c1-c1ccc(C2CC2)cc1` has a Ki [7] of 121 nM.

Work on `Cc1c(C(=O)NN2CCCCC2)nn(-c2ccccc2Cl)c1-c1ccc(C2CC2)cc1` yielded a Ki [7] of 4 nM.

`Cc1c(C(=O)NN2CCCCC2)nn(-c2ccc(Cl)cc2Cl)c1-c1ccc(C2CCCCC2)cc1` was tested, and the Ki [7] was 13 nM and the ED50 [8] was over 3 mg/kg.

Molecule `Cc1c(C(=O)NN2CCCCC2)nn(-c2ccccc2)c1-c1ccc(C2CC2)cc1` has a Ki [7] of 66 nM.

Work on `Cc1c(C(=O)NN2CCCCC2)nn(-c2ccc(Cl)cc2Cl)c1-c1ccc(C2CCC2)cc1.Cl` yielded a Ki [7] of 7 nM and an ED50 [8] of 4 mg/kg.

With `Cc1c(C(=O)NN2CCCCC2)nn(-c2ccc(Cl)cc2Cl)c1-c1ccc(Cl)cc1` [RIMONABANT] the Activity [9] was 0.82 mM, the Activity [10] was 50% and the Activity [11] was 35.6 g. For the same molecule, the Activity [12] was 24%, the Activity [13] was “Dose-dependent effect” and the Activity [14] was 5.35 mM. It also gave an Activity [15] of 8.84 mM, an Activity [16] of 1.18 mM and an ED50 [8] of 0.41 mg/kg. The Activity [17] was 15%, the Activity [18] was 0% and the Activity [19] was 4.4 mM. The Activity [20] was 9%.

`Cc1c(C(=O)NN2CCCCC2)nn(-c2ccc(Cl)cc2Cl)c1-c1ccc(C2CC2)cc1` showed a Ki [7] of 3 nM.

`Cc1c(C(=O)NN2CCCCC2)nn(-c2ccccc2F)c1-c1ccc(C2CC2)cc1` was tested, and the Ki [7] was 11 nM.

`Cc1c(C(=O)NN2CCCCC2)nn(-c2ccc(F)cc2Cl)c1-c1ccc(C2CC2)cc1` was tested, and the Ki [7] was 8 nM.

`CCc1c(C(=O)NN2CCCCC2)nn(-c2ccc(Cl)cc2Cl)c1-c1ccc(C2CC2)cc1` was tested, and the Activity [10] was 47%, the Activity [12] was 22% and the Activity [13] was “Dose-dependent effect”. For the same molecule, the Ki [7] was 4 nM, the ED50 [8] was 0.84 mg/kg and the Activity [17] was 15%. The Activity [18] was 19% and the Activity [20] was 8%.

`Cc1c(C(=O)NN2CCCCC2)nn(-c2ccc(Cl)cc2)c1-c1ccc(C2CC2)cc1` was tested, and the Ki [7] was 79 nM.

For `Cc1c(C(=O)NN2CCCCC2)nn(-c2ccc(F)cc2)c1-c1ccc(C2CC2)cc1`, the Ki [7] was 190 nM.

Work on `Cc1c(C(=O)NN2CCCCC2)nn(-c2ccc(Cl)cc2F)c1-c1ccc(C2CC2)cc1` yielded a Ki [7] of 14 nM.

Molecule `CCc1c(C(=O)NN2CCCC2)nn(-c2ccc(Cl)cc2Cl)c1-c1ccc(C2CC2)cc1` has an Activity [9] of 0.68 mM, an Activity [10] of 49% and an Activity [11] of 35.6 g. For the same molecule, the Activity [12] was 21%, the Activity [13] was “Dose-dependent effect” and the Ki [7] was 4 nM. The Activity [14] was 4.56 mM, the Activity [15] was 8.79 mM and the Activity [16] was 1.3 mM. The ED50 [8] was 0.84 mg/kg, the Activity [17] was 15% and the Activity [18] was 36%. It also gave an Activity [19] of 3.9 mM and an Activity [20] of 8%.

In the case of `O=C(NN1CCCCC1)c1cc(-c2ccc(C3CC3)cc2)n(-c2ccc(Cl)cc2Cl)n1`, the Ki [7] is reported as 16 nM.

With `C[C@H](NC(=O)C(C)(C)Oc1ccc(C(F)(F)F)cn1)[C@@H](Cc1ccc(Cl)cc1)c1cccc(C#N)c1` [TARANABANT] the Activity [21] was 33.7 g, the Activity [22] was 5.01 mM and the Activity [23] was 9.11 mM. The Activity [24] was 4.16 mM, the Activity [25] was 1.44 mM and the Activity [26] was 0.82 mM.

`Cc1c(C(=O)NN2CCCCC2)nn(-c2ccc(Br)cc2Cl)c1-c1ccc(C2CC2)cc1` was tested, and the Activity [10] was 54%, the Activity [12] was 26% and the Activity [13] was “Dose-dependent effect”. The Ki [7] was 3 nM, the ED50 [8] was 0.22 mg/kg and the Activity [17] was 19%. The Activity [18] was 16% and the Activity [20] was 9%.

In the case of `Cc1c(C(=O)NN2CCCCC2)nn(-c2ccc(F)cc2F)c1-c1ccc(C2CC2)cc1`, the Ki [7] is reported as 34 nM.

`COc1c(C(=O)NN2CCCCC2)nn(-c2ccc(Cl)cc2Cl)c1-c1ccc(C2CC2)cc1` showed a Ki [7] of 3 nM.

In the case of `Cc1c(C(=O)NN2CCCCC2)nn(-c2ccc(Cl)cc2Cl)c1-c1ccc(C2CCCC2)cc1`, the Ki [7] is reported as 15 nM and the ED50 [8] is reported as at least 3 mg/kg.
